Measured values of several laboratories.
Converted amounts (≈) assume the structure as drawn.
Organism: Escherichia coli

Compound	effect on	method	strain	concentration	endpoint	value
CC(C)CCCCCCCCCCCCc1cc(O)cc(O)c1	microbial growth				IC50	78.1 µM
C[n+]1c(/C=C/c2ccc(O)cc2)cc(/C=C2\Sc3ccccc3N2CCCN2CCCC2)c2ccccc21.[I-]	microbial growth	broth dilution	ATCCBAA2469		MIC	16 µg/mL
O=C(Nc1cccc(-c2cc(C(=O)O)no2)c1)Nc1ccc(Cl)c(Cl)c1	microbial growth	broth dilution	ATCC25922		MIC	> 64 µg/mL
O=C(N/N=C/c1ccc([N+](=O)[O-])o1)c1ccc(O)cc1	microbial growth				MIC90	31.2 µg/mL (≈ 114 µM)
COC(=O)c1cc(-c2cccc(NC(=S)Nc3ccc(Cl)cc3)c2)on1	microbial growth	broth dilution	ATCC25922		MIC	> 64 µg/mL
CC(C)CCCCCCCCCCCCCCc1cc(O)cc(O)c1	microbial growth				IC50	47.3 µM
CC1(C)S[C@@H]2[C@H](NC(=O)[C@H](N)c3ccccc3)C(=O)N2[C@H]1C(=O)O	microbial growth	well diffusion	ATCC35218	60000 µg/mL	inhibition zone	15 mm
O=C(O)c1cn(C2CC2)c2cc(N3CCNCC3)c(F)cc2c1=O	microbial killing				MBC	19 µM (≈ 6.3 µg/mL)
COC(=O)c1cc(-c2cccc(NC(=O)Nc3ccc(F)cc3F)c2)on1	microbial growth	broth dilution	ATCC25922		MIC	> 64 µg/mL
O=C(Sc1cccccc1=O)c1ccccc1	microbial growth	broth dilution	ATCC35218		MIC80	19.8 µM (≈ 4.8 µg/mL)
CCC(CCCCCCCCCCc1cc(O)cc(O)c1)C(C)C (stereo not drawn)	microbial growth				IC50	34.3 µM
COC(=O)c1cc(-c2ccc(NC(=O)Nc3ccc(Cl)c(Cl)c3)cc2)on1	microbial growth	broth dilution	ATCC25922		MIC	> 64 µg/mL
